Laboratory results from ChEMBL document CHEMBL1122190, “Mammary tumor inhibiting effect of 3,3'-diacetoxy-alpha, beta-dialkylstilbenes and of related stilbene oxides” (1982).
Values belong to the molecule of their own block, whether it stands above or below them.

Columns and labels:
[1] = target: T1, Estrogen receptor (Mus musculus) (UniProt O08537+P19785); assay: Uterotrophic activity in mice at 800 ug dose; assay type: functional, tissue-based; details: Uterus
Outline: (§1)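 Dorfman uterine weight test in immature female NMRI mice (20 days old at start, 10-12 g; ten per group). Compound given sc daily in olive oil for 3 days. Animals killed 24 h after last injection; uteri removed, dried at 100 °C for 24 h and weighed.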

[2] = target: T1, Estrogen receptor (Mus musculus); assay: Uterotrophic activity in mice at 80 ug dose; assay type: functional, tissue-based; details: Uterus; outline: as §1
[3] = target: T1, Estrogen receptor (Mus musculus); assay: Uterotrophic activity in mice at 8 ug dose; assay type: functional, tissue-based; details: Uterus; outline: as §1
[4] = target: T1, Estrogen receptor (Mus musculus); assay: Antiuterotrophic activity in mice at 100 ug dose; assay type: functional
Outline: (§2)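 Dorfman uterine weight test in immature female NMRI mice, ten per group, 20 days old and 10-12 g at start. Compounds were given in olive oil sc once daily for 3 days. Mice were killed 24 h after the last injection, and uteri were removed, dried at 100 °C for 24 h and weighed.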

[5] = target: T1, Estrogen receptor (Mus musculus); assay: Antiuterotrophic activity in mice at 50 ug dose; assay type: functional; outline: as §2
[6] = target: T1, Estrogen receptor (Mus musculus); assay: Antiuterotrophic activity in mice at 5 ug dose; assay type: functional; outline: as §2
[7] = target: T1, Estrogen receptor (Mus musculus); assay: Percent inhibition of estrone-stimulated uterine growth in immature mouse at 100 ug dose; assay type: functional; outline: as §2
[8] = target: T1, Estrogen receptor (Mus musculus); assay: Percent inhibition of estrone-stimulated uterine growth in immature mouse at 5 ug dose; assay type: functional; outline: as §2
[9] = test system: Mus musculus; assay: Effect on estrogen and progesterone receptors positive hormone-dependent postmenopausal human mammary carcinoma tumor growth in nude mice at 1.0 mg/kg/day dose; assay type: functional
Outline: (§3)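 Nude mice carried serially transplanted hormone-dependent human mammary carcinoma. Compounds in olive oil were given sc 6 times a week for 4-5 weeks. Two tumor diameters were measured weekly, and size at treatment start was set as 1. Tumor size was averaged after 5 weeks of therapy.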

[10] = test system: Mus musculus; assay: Effect on estrogen and progesterone receptors positive hormone-dependent postmenopausal human mammary carcinoma tumor growth in nude mice at 2.0 mg/kg/day; assay type: functional; outline: as §3
[11] = test system: Rattus norvegicus; assay: Effect on DMBA-induced hormone-dependent mammary carcinoma tumor growth in rats at 0.5 mg/kg/day; assay type: functional
Outline: (§4)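 Female Sprague-Dawley rats received a single 20 mg DMBA dose by gastric intubation at 50 days of age. About 4 weeks later, rats bearing at least one tumor >140 mm² were grouped in tens. Compounds in olive oil were given sc 6 times a week for 28 days. Tumor area (length × width) was measured twice weekly.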

[12] = test system: Rattus norvegicus; assay: Effect on DMBA-induced hormone-dependent mammary carcinoma tumor growth in rats at 4.0 mg/kg/day; assay type: functional; outline: as §4
[13] = test system: Rattus norvegicus; assay: Effect on DMBA-induced hormone-dependent mammary carcinoma tumor growth in rats at 0.5 mg/kg/day (initial tumor number); assay type: functional; outline: as §4
[14] = test system: Rattus norvegicus; assay: Effect on DMBA-induced hormone-dependent mammary carcinoma tumor number in rats at 0.5 mg/kg/day; assay type: functional; outline: as §4
[15] = test system: Rattus norvegicus; assay: Effect on DMBA-induced hormone-dependent mammary carcinoma tumor growth in rats at 1.0 mg/kg/day (initial tumor number); assay type: functional; outline: as §4
[16] = test system: Rattus norvegicus; assay: Effect on DMBA-induced hormone-dependent mammary carcinoma tumor number in rats at 1.0 mg/kg/day; assay type: functional; outline: as §4
[17] = test system: Rattus norvegicus; assay: Effect on DMBA-induced hormone-dependent mammary carcinoma tumor growth in rats at 4.0 mg/kg/day (initial tumor number); assay type: functional; outline: as §4
[18] = test system: Rattus norvegicus; assay: Effect on DMBA-induced hormone-dependent mammary carcinoma tumor number in rats at 4.0 mg/kg/day; assay type: functional; outline: as §4
[19] = test system: Rattus norvegicus; assay: Percent remission of DMBA-induced hormone-dependent mammary carcinoma in rats at 1.0 mg/kg/day; assay type: functional; outline: as §4
[20] = test system: Rattus norvegicus; assay: Percent unchanged DMBA-induced hormone-dependent mammary carcinoma in rats at 1.0 mg/kg/day; assay type: functional; outline: as §4
[21] = test system: Rattus norvegicus; assay: Percent partial remission of DMBA-induced hormone-dependent mammary carcinoma in rats at 1.0 mg/kg/day; assay type: functional; outline: as §4
[22] = test system: Rattus norvegicus; assay: Percent progression of DMBA-induced hormone-dependent mammary carcinoma in rats at 1.0 mg/kg/day; assay type: functional; outline: as §4
[23] = test system: Rattus norvegicus; assay: Percent remission of DMBA-induced hormone-dependent mammary carcinoma in rats at 4.0 mg/kg/day; assay type: functional; outline: as §4
[24] = test system: Rattus norvegicus; assay: Percent unchanged DMBA-induced hormone-dependent mammary carcinoma in rats at 4.0 mg/kg/day; assay type: functional; outline: as §4
[25] = test system: Rattus norvegicus; assay: Percent partial remission of DMBA-induced hormone-dependent mammary carcinoma in rats at 4.0 mg/kg/day; assay type: functional; outline: as §4
[26] = test system: Rattus norvegicus; assay: Percent progression of DMBA-induced hormone-dependent mammary carcinoma in rats at 4.0 mg/kg/day; assay type: functional; outline: as §4
[27] = test system: Rattus norvegicus; assay: Percent remission of DMBA-induced hormone-dependent mammary carcinoma in rats at 0.5 mg/kg/day; assay type: functional; outline: as §4
[28] = test system: Rattus norvegicus; assay: Percent unchanged DMBA-induced hormone-dependent mammary carcinoma in rats at 0.5 mg/kg/day; assay type: functional; outline: as §4
[29] = test system: Rattus norvegicus; assay: Percent partial remission of DMBA-induced hormone-dependent mammary carcinoma in rats at 0.5 mg/kg/day; assay type: functional; outline: as §4
[30] = test system: Rattus norvegicus; assay: Percent progression of DMBA-induced hormone-dependent mammary carcinoma in rats at 0.5 mg/kg/day (Percent of tumors with progression); assay type: functional; outline: as §4
[31] = test system: Rattus norvegicus; assay: Effect on DMBA-induced hormone-dependent mammary carcinoma tumor growth in rats at 1.0 mg/kg/day; assay type: functional; outline: as §4
[32] = target: T1, Estrogen receptor (Mus musculus); assay: Percent inhibition of estrone-stimulated uterine growth in immature mouse at 50 ug dose; assay type: functional; outline: as §2
[33] = test system: Estrogen receptor (Bos taurus); assay: In vitro relative binding affinity for Estrogen receptor compared to [3H]estradiol
[34] = test system: Mus musculus; assay: Effect on estrogen and progesterone receptors positive hormone-dependent postmenopausal human mammary carcinoma tumor growth in nude mice at 3.0 mg/kg/day; assay type: functional; outline: as §3
[35] = target: T1, Estrogen receptor (Mus musculus); assay: Uterotrophic activity in mice at 10 ug dose; assay type: functional, tissue-based; details: Uterus; outline: as §2
[36] = target: T1, Estrogen receptor (Mus musculus); assay: Uterotrophic activity in mice at 500 ug dose; assay type: functional, tissue-based; details: Uterus; outline: as §1
[37] = target: T1, Estrogen receptor (Mus musculus); assay: Antiuterotrophic activity in mice at 250 ug dose; assay type: functional; outline: as §2
[38] = target: T1, Estrogen receptor (Mus musculus); assay: Antiuterotrophic activity in mice at 25 ug dose; assay type: functional; outline: as §2
[39] = target: T1, Estrogen receptor (Mus musculus); assay: Uterotrophic activity in mice at 100 ug dose; assay type: functional, tissue-based; details: Uterus; outline: as §2
[40] = target: T1, Estrogen receptor (Mus musculus); assay: Percent inhibition of estrone-stimulated uterine growth in immature mouse at 250 ug dose; assay type: functional; outline: as §2
[41] = target: T1, Estrogen receptor (Mus musculus); assay: Percent inhibition of estrone-stimulated uterine growth in immature mouse at 25 ug dose; assay type: functional; outline: as §2
[42] = test system: Mus musculus; assay: Effect on estrogen and progesterone receptors positive hormone-dependent postmenopausal human mammary carcinoma tumor growth in nude mice at 2.4 mg/kg/day; assay type: functional; outline: as §3
[43] = target: T1, Estrogen receptor (Mus musculus); assay: Uterotrophic activity in mice at 50 ug dose; assay type: functional, tissue-based; details: Uterus; outline: as §1
[44] = target: T1, Estrogen receptor (Mus musculus); assay: Uterotrophic activity in mice at 5 ug dose; assay type: functional, tissue-based; details: Uterus; outline: as §1
[45] = test system: Mus musculus; assay: Effect on estrogen and progesterone receptors positive hormone-dependent postmenopausal human mammary carcinoma tumor growth in nude mice at 2.8 mg/kg/day; assay type: functional; outline: as §3
[46] = target: T1, Estrogen receptor (Mus musculus); assay: Uterotrophic activity in mice at 1000 ug dose; assay type: functional, tissue-based; details: Uterus; outline: as §1

T1 sequence (O08537 whole entry, looked up): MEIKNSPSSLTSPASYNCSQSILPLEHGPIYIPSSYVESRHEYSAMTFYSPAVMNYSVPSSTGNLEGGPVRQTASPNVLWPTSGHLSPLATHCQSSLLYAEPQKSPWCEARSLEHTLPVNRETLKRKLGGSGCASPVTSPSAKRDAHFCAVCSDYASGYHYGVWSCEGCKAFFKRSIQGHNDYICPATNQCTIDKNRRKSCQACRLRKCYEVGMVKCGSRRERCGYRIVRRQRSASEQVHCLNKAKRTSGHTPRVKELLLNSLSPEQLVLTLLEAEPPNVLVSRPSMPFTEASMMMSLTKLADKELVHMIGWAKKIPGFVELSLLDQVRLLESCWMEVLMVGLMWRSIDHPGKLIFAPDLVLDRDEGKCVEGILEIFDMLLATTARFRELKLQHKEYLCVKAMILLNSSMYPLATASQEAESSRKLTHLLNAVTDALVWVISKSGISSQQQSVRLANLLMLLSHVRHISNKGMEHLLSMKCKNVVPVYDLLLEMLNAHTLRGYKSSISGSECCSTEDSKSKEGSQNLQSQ
T1 sequence (P19785 whole entry, looked up): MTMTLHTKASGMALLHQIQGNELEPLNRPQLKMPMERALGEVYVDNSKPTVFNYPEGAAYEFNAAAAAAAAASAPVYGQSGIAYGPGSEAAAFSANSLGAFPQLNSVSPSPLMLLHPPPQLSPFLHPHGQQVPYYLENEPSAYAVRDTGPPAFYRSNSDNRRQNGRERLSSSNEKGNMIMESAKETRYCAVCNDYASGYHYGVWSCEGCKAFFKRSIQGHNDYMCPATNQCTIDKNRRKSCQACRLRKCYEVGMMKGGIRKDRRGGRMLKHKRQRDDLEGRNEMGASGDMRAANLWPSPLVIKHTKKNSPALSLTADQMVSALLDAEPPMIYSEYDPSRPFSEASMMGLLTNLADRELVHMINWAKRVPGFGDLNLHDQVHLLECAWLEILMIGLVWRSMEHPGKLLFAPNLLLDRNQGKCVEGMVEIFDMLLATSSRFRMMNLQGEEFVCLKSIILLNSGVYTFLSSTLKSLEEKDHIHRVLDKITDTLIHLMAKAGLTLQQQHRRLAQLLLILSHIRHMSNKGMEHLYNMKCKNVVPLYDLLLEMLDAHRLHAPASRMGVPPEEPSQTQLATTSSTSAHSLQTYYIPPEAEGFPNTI

Effect [1]: 43.6
Effect [2]: 33
Effect [3]: 29.4
Effect [4]: 42.2
Effect [5]: 33
Effect [6]: 27.6
inhibition [7]: 2.7%
inhibition [8]: 52.5%
inhibition [32]: 34.3%
RBA [33]: 5.4%
SMILES: CCC1(c2cccc(O)c2)OC1(CC)c1cccc(O)c1 (stereo not drawn)
Tumor size [9]: 2.9
Tumor size [10]: 1.85
Change [11]: 18%
Change [12]: -16%
No. of tumors [13]: 27
No. of tumors [14]: 18
No. of tumors [15]: 31
No. of tumors [16]: 10
No. of tumors [17]: 29
No. of tumors [18]: 4
Tumors [19]: 76%
Tumors [20]: 0%
Tumors [21]: 13%
Tumors [22]: 10%
Tumors [23]: 61%
Tumors [24]: 12%
Tumors [25]: 12%
Tumors [26]: 15%
Tumors [27]: 69%
Tumors [28]: 5%
Tumors [29]: 13%
Tumors [30]: 13%
Change [31]: -52%

RBA [33]: 0.6%
SMILES: CCCC/C(=C(/CCCC)c1cccc(OC(C)=O)c1)c1cccc(OC(C)=O)c1
Tumor size [34]: 4.1

Effect [35]: 17
Effect [36]: 20.6
Effect [4]: 32.6
Effect [37]: 33.1
Effect [38]: 36.1
Effect [6]: 37.9
Effect [39]: 15
inhibition [7]: 33.4%
inhibition [40]: 31.7%
inhibition [41]: 23%
inhibition [8]: 17.4%
RBA [33]: 0.8%
SMILES: CC(=O)Oc1cccc(C2(C)OC2(C)c2cccc(OC(C)=O)c2)c1 (stereo not drawn)
Tumor size [42]: 2.72

RBA [33]: 0.4%
SMILES: CC(=O)Oc1cccc(/C(C)=C(\C)c2cccc(OC(C)=O)c2)c1
Tumor size [42]: 3.42

Effect [36]: 33.3
Effect [43]: 22.1
Effect [44]: 21.8
Effect [4]: 39.4
Effect [38]: 36.3
Effect [6]: 34.1
Effect [39]: 31.1
inhibition [7]: 0%
inhibition [41]: 7.8%
inhibition [8]: 15.6%
RBA [33]: 1.7%
SMILES: CCCC1(c2cccc(OC(C)=O)c2)OC1(CCC)c1cccc(OC(C)=O)c1 (stereo not drawn)
Tumor size [45]: 1.85

Effect [35]: 19.8
Effect [4]: 42.4
Effect [5]: 42
Effect [6]: 32.4
Effect [46]: 35.5
Effect [39]: 34.3
inhibition [7]: 0.4%
inhibition [8]: 38.8%
inhibition [32]: 2.2%
RBA [33]: 0.8%
SMILES: CCCCC1(c2cccc(OC(C)=O)c2)OC1(CCCC)c1cccc(OC(C)=O)c1 (stereo not drawn)
Tumor size [34]: 3.37
